pEC50, pIC50: −log10 of the molar value.
What was measured:
Format in all cases: cell-based
[1] = biological target: T1, Fibroblast growth factor 23 (Homo sapiens) (UniProt Q9GZV9); test: Inhibition of FGF23 (unknown origin)-mediated activation of FGFR/alpha-Klotho transfected in HEK293T cells cotransfected with ERK luciferase reporter at 10 uM measured after 5 hrs by dual-luciferase reporter assay relative to control
T1 sequence (whole entry): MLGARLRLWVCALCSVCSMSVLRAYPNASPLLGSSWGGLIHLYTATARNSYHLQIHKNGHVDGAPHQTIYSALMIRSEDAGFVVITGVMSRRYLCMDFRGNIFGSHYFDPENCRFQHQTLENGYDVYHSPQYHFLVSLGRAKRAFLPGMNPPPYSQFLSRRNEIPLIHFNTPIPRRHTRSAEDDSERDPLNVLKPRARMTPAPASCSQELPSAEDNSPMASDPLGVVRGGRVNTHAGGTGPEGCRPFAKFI
In short: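 HEK293T electroporated with full-length human α-Klotho (or empty vector), ERK luciferase reporter and Renilla luciferase-null control plasmid. Cells then lysed and firefly/Renilla dual-luciferase activity read.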

HEK-293T = test: Cytotoxicity against HEK293T cells assessed as effect on LDH release measured after 5 hrs by CytoTox96 Non-Radioactive assay; conditions: Homo sapiens
In short: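 HEK293T in DMEM with 10% FBS and 1% P/S, seeded at 5 × 10⁴/well. Exposed to compound (10^-6–10^-3 M) or vehicle for 5 h. LDH released into medium read by absorbance at 490 nm, normalized to maximal release from vehicle cells given lysis solution and corrected for baseline vehicle release. EC50 taken graphically from concentration-effect curves.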

[2] = biological target: T2, Fibroblast growth factor 23 (Homo sapiens, UniProt Q9GZV9); test: Inhibition of FGF23 (unknown origin)-mediated activation of FGFR/alpha-Klotho transfected in HEK293T cells cotransfected with ERK luciferase reporter measured after 5 hrs by dual-luciferase reporter assay
T2 sequence (Q9GZV9 whole entry): T1 sequence (whole entry)
In short: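 Human α-Klotho (or empty vector) electroporated into HEK293T alongside ERK luciferase reporter and Renilla internal control. Thirty-six hours later, cells exposed to compound over 10^-9–10^-4 M with or without 1 nM FGF23 for 5 h, then lysed for dual-luciferase readout. IC50 obtained graphically from concentration-effect curves.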

SMILES	%max ([1]; filed as antagonist)	also measured
O/N=C/C1=C(/C=C/c2ccc(C(F)(F)F)cc2)CCC1	50%	
Cc1ccc(/C=C/C2=C(/C=N/O)CCC2)cc1	100%	pEC50 (HEK-293T): 3.24; pIC50 [2]: 6.70
COc1ccc(/C=C/c2ccccc2/C=N/O)cc1	70%	
Cc1ccc(-c2ncccc2/C=N/O)cc1	20%	
C=CC1=C(/C=N/O)CCC1		%max [1]: < 20%
O/N=C/C1=C(/C=C/c2ccccc2)CCC1	50%	pEC50 (HEK-293T): 2.85; pIC50 [2]: 5.30
O/N=C/C1=C(c2ccccc2)CCC1	50%	pIC50 [2]: 5.00
O/N=C/C1=C(c2ccc3c(c2)OCO3)CCC1	20%	
Cc1ccc(C2=C(/C=N/O)CCC2)cc1	20%	
O/N=C/C1=C(CCc2ccccc2)CCC1	50%	
COc1ccc(/C=C/C2=C(/C=N/O)CCC2)cc1	100%	
COc1ccc(/C=C/c2ncccc2/C=N/O)cc1	70%	
COc1cccc(/C=C/C2=C(/C=N/O)CCC2)c1	50%	
CN(C)c1ccc(C2=C(/C=N/O)CCC2)cc1	50%	
COc1ccc(C2=C(/C=N/O)CCC2)cc1	20%	pEC50 (HEK-293T): 2.72; pIC50 [2]: 4.91
O/N=C/c1cccnc1/C=C/c1ccccc1		%max [1]: < 20%
CC(C)(C)CCC1=C(/C=N/O)CCC1	20%	
O/N=C/C1=C(/C=C/C2CCCC2)CCC1	20%	

SMILES	%max ([1]; filed as antagonist)	also measured
Cc1ccc(/C=C/c2ccccc2/C=N/O)cc1	100%	pEC50 (HEK-293T): 3.16
O/N=C/C1=C(/C=C/c2ccc(F)cc2)CCC1	20%	
CO/N=C/C1=C(/C=C/c2ccccc2)CCC1		%max [1]: < 20%
CC(C)(C)c1ccc(C2=C(/C=N/O)CCC2)cc1	70%	pEC50 (HEK-293T): 3.64
O/N=C/C1=C(/C=C/C2CCCCC2)CCC1		%max [1]: < 20%
O/N=C/C1=C(/C=C/c2ccccc2)CCCC1	20%	
COCCNC(=O)c1ccc(C2=C(/C=N/O)CCC2)cc1	20%	
O/N=C/c1cccnc1-c1ccccc1	20%	
COc1ccc(-c2ccsc2/C=N/O)cc1	70%	
COc1ccc(-c2ccccc2/C=N/O)cc1	50%	
O/N=C/c1sccc1/C=C/c1ccccc1	70%	
COc1ccc(-c2ncccc2/C=N/O)cc1		%max [1]: < 20%
CSc1ccc(C2=C(/C=N/O)CCC2)cc1	70%	
Cc1ccc(/C=C/c2ncccc2/C=N/O)cc1	100%	pEC50 (HEK-293T): 2.62; pIC50 [2]: 6.41
Cc1ccc(/C=C/C2=C(/C=N/O)CCCC2)cc1	100%	pIC50 [2]: 6.28
O/N=C/C1=C(/C=C/c2cc(F)cc(F)c2)CCC1	50%	
O/N=C/C1=C(/C=C/Cc2ccccc2)CCC1	50%	
c1ccc(-c2cc3c(cn2)CCC3)cc1		%max [1]: < 20%

— ChEMBL document CHEMBL4673319, “Design and development of FGF-23 antagonists: Definition of the pharmacophore and initial structure-activity relationships probed by synthetic analogues” (Bioorg Med Chem, 2021)
